According to ChEMBL document CHEMBL1146622, “Synthesis and biological evaluation of a novel phenyl substituted sydnone series as potential antitumor agents” (2003):

Tests used:
Assay type in all cases: functional, Homo sapiens
MCF7S [1] = assay: In vitro antitumor activity determined against MCF-7 cells expressed as percent of growth of the treated cells compared to untreated cells; parameters: concentration or dose not given beside the values
Method in brief: (§1)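 NCI 3-cell-line prescreen (MCF7 breast, NCI-H460 lung, SF-268 CNS). Cells inoculated and incubated in microtiter plates, then exposed to test agent at a single concentration for 48 h. Alamar blue end-point read-out. Value is percent growth of treated cells relative to untreated cells.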

SF-268 = assay: In vitro antitumor activity determined against SF-268 cells expressed as percent of growth of the treated cells compared to untreated cells; parameters: concentration or dose not given beside the values; method in brief: as §1
NCI-H460 = assay: In vitro antitumor activity determined against NCI-H460 cells expressed as percent of growth of the treated cells compared to untreated cells; parameters: concentration or dose not given beside the values; method in brief: as §1
MCF7S [2] = assay: In vitro antitumor activity determined against MCF-7 cells (breast) expressed as percent of growth of the treated cells compared to untreated cells; method in brief: as §1

## O=[N+]([O-])c1cc(-[n+]2cc([O-])on2)ccc1F
MCF7S [1]
  Cell growth: 0%
SF-268
  Cell growth: 0%
NCI-H460
  Cell growth: 0%

## O=[N+]([O-])c1cc(-[n+]2cc([O-])on2)ccc1N1Cc2ccccc2C1
MCF7S [1]
  Cell growth: 75%
SF-268
  Cell growth: 95%
NCI-H460
  Cell growth: 76%

## O=[N+]([O-])c1cc(-[n+]2cc([O-])on2)ccc1N1CCc2ccccc21
MCF7S [1]
  Cell growth: 82%
SF-268
  Cell growth: 96%
NCI-H460
  Cell growth: 87%

## O=[N+]([O-])c1cc(-[n+]2cc([O-])on2)ccc1Cl
MCF7S [2]
  Cell growth: 44%
SF-268
  Cell growth: 9%
NCI-H460
  Cell growth: 91%

## CCN(CC)c1ccc(-[n+]2cc([O-])on2)cc1[N+](=O)[O-]
MCF7S [1]
  Cell growth: 85%
SF-268
  Cell growth: 95%
NCI-H460
  Cell growth: 92%

## O=[N+]([O-])c1cc(-[n+]2cc([O-])on2)ccc1N1CCC1
MCF7S [1]
  Cell growth: 75%
SF-268
  Cell growth: 95%
NCI-H460
  Cell growth: 95%
